Experimental data taken from PubChem BioAssay AID652260 (The Scripps Research Institute Molecular Screening Center, 2013).
The whole screen tested about 3,500 compounds, of which about 1,000 (29%) were called active.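 How the source made its calls: active means activation above its plate's cutoff, the mean activation of tested wells plus 3 SD (cut at about 7.9% in these data); inactive means the rest.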 Only a sample is shown.

Experiment: BRM-dependent MMTV reporter reactivation – cell-based, luminescence, triplicate, confirmation (AID 652260)
Conditions: MG213 cells, MMTV-luciferase with dexamethasone, overnight, at 9.1 µM, stronger effect = higher value, DMSO wells 0%, reference activator 100%, MG213 cells expressing E1A, Rb sequestered
Summary of the method: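 System: MG213 cells (E1A-transduced) carrying MMTV-luciferase reporter; buffer or medium: 2.5% FBS medium with dexamethasone; probe or stimulus: 0.1 µM dexamethasone stimulus; compound: 9.1 µM single dose; timing: compound exposure 24 h at 37 °C after 1-day dexamethasone priming; signal: luciferase luminescence (OneGlo); control set: DMSO wells as low control, reference activator compound as high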

SMILES | activation
CC(=O)c1ccc(NC(=O)c2sc3nc4n(c(=O)c3c2C)CCCCC4)cc1 | -0.4% (inactive)
Cc1ccc(-c2nc3ccc(Cl)cn3c2Cc2ccccc2)cc1 | 3.06% (inactive)
Cc1ccc(O)c(CNc2nc3ccccc3n2C)c1 | 9.22% (active)
COc1ccc(/C=N/NC(=O)c2cc(-c3cccc(C)c3)nc3ccccc23)cc1O | 1.04% (inactive)
CCN(CC)C(=O)c1sc2nc(-c3ccccc3)ccc2c1N | 9.6% (active)
C=C1C(=O)[C@]23C[C@H]1CCC2[C@@]1(C)C(C[C@@H]3O)[C@](C)(C(=O)O)CC[C@@H]1O (stereo partly drawn) | 28.4% (active)
CN(C)CCNC(=O)c1ccc(Cl)c2cc3ccccc3nc12 | -13.7% (inactive)
CN(C)C(=S)N=c1ssc(=S)n1Cc1ccco1 | 15.4% (active)
Cn1c(-c2ccc(F)cc2)cc2onc(-c3ccccc3Cl)c2c1=O | -3.34% (inactive)
Fc1ccc(/C=N/Nc2nc(-c3cccnc3)nc3ccccc23)cc1 | 4.27% (inactive)
Cc1ccc(-c2nc3ccc(Br)cn3c2Cc2ccccc2C(F)(F)F)cc1 | 0.37% (inactive)
c1ccc2cc3c(NCCN4CCOCC4)ccnc3cc2c1 | 34.6% (active)
O=C1Cc2cc(S(=O)(=O)Nc3cccc(F)c3)ccc2N1 | 0.74% (inactive)
CCN(CC)C(=O)CSc1nnc(-c2cccc(OC)c2)o1 | 8.07% (active)
CC(C)CCNC(=O)c1ccc2c(Cl)c3c(nc2c1)CCC3 | 2.09% (inactive)
CCCOc1ccc(-c2nc(N)n[nH]2)cc1 | 4.15% (inactive)
COc1ccc(C)cc1S(=O)(=O)N(CC(=O)Nc1cccc([N+](=O)[O-])c1)c1ccc(C)cc1 | 0.21% (inactive)
COc1cccc(C(=O)Nc2cc3c(cc2Br)OCCCO3)c1 | 9.25% (active)
Cc1cc(C)c2nc3nc(C)cc(C)c3c(N)c2c1 | 60% (active)
CCCC(=O)N1c2ccc(-c3csc(N)n3)cc2CC1C (stereo not drawn) | 8.32% (active)
CCCCn1nnnc1C(c1cc2ccccc2o1)N(C)Cc1ccc(Cl)c(Cl)c1 (stereo not drawn) | -4.28% (inactive)
Cc1ccc(-n2c(SCC(=O)N3CCC(C(=O)O)CC3)nc3ccccc3c2=O)cc1C | 4.21% (inactive)
CC(=O)c1sc(NC(=O)c2ccc(C)cc2)nc1C | 6.35% (inactive)
Cc1ccc(NC(=O)C(=O)NCc2ccco2)c(C)c1 | 0.78% (inactive)
Cn1sc(=O)c2cc(S(=O)(=O)NC3CC3)ccc21 | -1.88% (inactive)

SMILES | activation
COc1ccc(C(=O)Nc2ccc3c(c2)OCO3)cc1OC | 7.86% (active)
O=C1/C(=C\c2ccc([N+](=O)[O-])cc2)CS(=O)(=O)C/C1=C/c1ccc([N+](=O)[O-])cc1 | -15.7% (inactive)
O=C(c1cc(-c2ccc(O)cc2)on1)N1CCOCC1 | 7.73% (inactive)
Cc1nc(N=C(N)N)nc2c(C)cccc12 | 40.3% (active)
Cc1ccnc(NC(=O)C2CCN(S(=O)(=O)c3c(C)c(C)cc(C)c3C)CC2)c1 | -0.54% (inactive)
COc1cc(CN2CCC(C(N)=O)CC2)ccc1OCc1ccccc1 | 13% (active)
COC(=O)c1ccc(NCc2cc(O)ccc2O)cc1 | 1.42% (inactive)
CCN(CC)CCNC(=O)c1ccc(NC(=O)c2cc(-c3ccncc3)nc3ccccc23)cc1 | 5.3% (inactive)
COc1cccc(OCCOc2cccc(/C=N/n3cnnc3)c2)c1 | 3.85% (inactive)
Cc1n[nH]c(=O)nc1N/N=C/c1cccs1 | 3.07% (inactive)
CCCSC(=S)NC1CCS(=O)(=O)C1 (stereo not drawn) | -0.53% (inactive)
Cc1cc(O)c(NC(=O)c2ccc(C)c([N+](=O)[O-])c2)cc1C | 5.6% (inactive)
CCCn1nc(C(=O)Nc2ccc3nc(C)sc3c2)c2ccccc2c1=O | -0.9% (inactive)
COc1ccc2nc(/N=C(\N)NC(=O)Nc3ccccc3)nc(C)c2c1 | 2.85% (inactive)
O=C(O)c1ccc(COc2c(F)c(F)cc(F)c2F)o1 | -2.71% (inactive)
O=c1c2c(nc3n1CCCCC3)sc1c(O)cccc12 | 15.2% (active)
COCC1CCN(C(=O)C2CCC(=O)N(Cc3cccc(C(F)(F)F)c3)C2)CC1 (stereo not drawn) | 2.05% (inactive)
CCOc1cc(NC(=S)NCCCOC)c(OCC)cc1NC(=O)c1ccco1 | -1.02% (inactive)
CN(C)C(CNC(=O)c1ccc(OCc2cn3ccccc3n2)cc1)c1ccco1 (stereo not drawn) | 2.21% (inactive)
COc1ccc(C(=O)NC2=NCCS2)c(OC)c1 | 10.5% (active)
Fc1ccc(CNc2nc3ccccc3n3nnnc23)cc1 | 1.53% (inactive)
COc1ccccc1C1=Nc2cccc3cccc(c23)N1 | 2.63% (inactive)
O=C(CCCc1ccccc1)NCc1ccccc1 | 8.8% (active)
CCc1ccc[n+](-c2nc([O-])sc2C=O)c1 | -1.34% (inactive)
Cc1ccc(Nc2nc(Cl)c(C=O)s2)cc1 | -3.27% (inactive)

SMILES | activation
O=C(Nc1cccc([N+](=O)[O-])c1)c1ccc2c(c1)OCO2 | 3.25% (inactive)
CCOC(=O)c1c(C)[nH]c(C2=NNC(=NC(C)COC)SC2)c1C (stereo not drawn) | 10.6% (active)
CC(C)(C)C(=O)CSc1nc2ccccc2o1 | 6.81% (inactive)
O=C(Nc1ccc2c(c1)CCC2)c1ccc(Br)s1 | 10.8% (active)
COc1ccc(C(CNC(=O)c2ccc(S(=O)(=O)Nc3ccccc3F)cc2)N(C)C)cc1 (stereo not drawn) | 0.35% (inactive)
Cc1ccc(NC(=O)c2cc3ccccc3o2)cc1 | 10.6% (active)
COc1ccc(OCCCC(=O)NCCc2ccccc2)cc1 | 1.28% (inactive)
Cc1ccccc1C1=N/C(=C/c2cccnc2)C(=O)O1 | 0.02% (inactive)
Cc1cccc(-n2c(O)c(C=Nc3ccccc3N)c(=O)[nH]c2=O)c1 | 11.1% (active)
CCC(=O)Nc1ccc2nn(-c3ccc(F)cc3)nc2c1 | 11.7% (active)
CN(C)S(=O)(=O)c1ccc2oc(SCC(=O)Nc3ccccc3F)nc2c1 | 7.95% (active)
COc1ccc(-c2cc3ncccc3cn2)cc1 | 8.92% (active)
Cc1cc(C)nc(Nc2n[nH]c(-c3ccccc3N)n2)n1 | 5.41% (inactive)
Cc1nnc(NC(=O)Cn2c(=O)sc3ccccc32)s1 | -3.31% (inactive)
CCCCCCOC(=O)NCC(O)c1ccccc1 (stereo not drawn) | 12.4% (active)
Cc1ccc(S(=O)(=O)c2c[nH]c3ccc(Cl)cc3c2=O)cc1 | 0.08% (inactive)
COc1ccc(NC(=O)c2sccc2SCC#N)cc1 | 0.37% (inactive)
Cc1ccc(S(=O)(=O)NC(C)C(=O)NCc2ccc(Cl)cc2)cc1 (stereo not drawn) | -3.9% (inactive)
Cc1cc(C)c2nc(NC(=O)C3CCCO3)sc2c1 (stereo not drawn) | 9.52% (active)
COC(=O)Cc1nnn2c1[C@H](C)[C@H](c1ccccc1[N+](=O)[O-])OCC2 | 0.13% (inactive)
COc1ccc(N=C(C)c2sc3ccccc3c2O)cc1 | 9.34% (active)
FC(F)(F)c1cccc(-c2nc3ccccc3n2C(c2ccccc2)c2nc3ccccc3[nH]2)c1 (stereo not drawn) | 3.9% (inactive)
COc1ccc(-c2csc(Cc3nc(O)cs3)n2)cc1 | -15.4% (inactive)
Cc1ccsc1-c1nc(CSCC(=O)NCCN2CCCC2)c(C)o1 | -0.08% (inactive)
COc1c(O)cc2oc(-c3ccc(O)c(O)c3)cc(=O)c2c1O | 12.6% (active)

SMILES | activation
CC(=O)c1sc(N/N=C\c2ccc(C)cc2)nc1C | 6.84% (inactive)
Cc1noc(C)c1S(=O)(=O)N(C)C[C@H]1Oc2c(NC(=O)Nc3ccc4c(c3)OCO4)cccc2C(=O)N([C@H](C)CO)C[C@@H]1C | -2.45% (inactive)
Cc1ccccc1C#CC1=CC(=O)CC(C)(C)C1 | 1% (inactive)
N#Cc1ccccc1NC(=O)c1cccc(COc2ccc(Cl)cc2Cl)c1 | 4.05% (inactive)
Cc1noc(C)c1/C=N/Nc1ccc2ccccc2n1 | 4.24% (inactive)
O=C(NCC1CCCO1)c1cc2c(s1)CCCC2 (stereo not drawn) | 11% (active)
Cc1ccc(F)c(NC(=O)CCc2ccccc2)c1 | 5.33% (inactive)
COc1ccc2ccccc2c1CNCc1ccccn1 | 0.73% (inactive)
Cc1ccc(NC(=O)c2cnc(SCC(=O)NCC3CCCO3)n(C)c2=O)cc1 (stereo not drawn) | 9.35% (active)
Cc1cc(-c2n[nH]c(=S)n2/N=C/C(Br)=C/c2ccccc2)n[nH]1 | 2.39% (inactive)
O=C(Nc1ccc(NC(=O)c2cccs2)cn1)c1ccco1 | 2.8% (inactive)
CCCn1c(=O)c2ccccc2n2c(SCC(=O)/C(C#N)=C(\C)N)nnc12 | 3.09% (inactive)
CC1(C(=O)NS(=O)(=O)C2CC2)CCCN(C(=O)CSc2ccccc2)C1 (stereo not drawn) | 1.21% (inactive)
CCOc1cccc2c1OC1(CCCCC1)N1N=C(c3cccnc3)CC21 (stereo not drawn) | 2.8% (inactive)
O=C(C1CCC1)N1CCN(S(=O)(=O)c2ccc([N+](=O)[O-])cc2)CC1 | 0.04% (inactive)
CCC(C)N(C)C1CCN(C(=S)Nc2ccc(OC)cc2)CC1 (stereo not drawn) | 1.96% (inactive)
Cn1cc(/C=C/C(=O)N2CCCC(C(=O)c3ccc(C(F)(F)F)cc3)C2)cn1 (stereo not drawn) | 1.67% (inactive)
CC(C)c1ccc(NC(=S)NC2CC3C=CC2C3)cc1 (stereo not drawn) | 6.89% (inactive)
COc1ccc(C(=O)N/N=c2\oc3ccccc3cc2C(N)=O)cc1 | 1.59% (inactive)
Cc1cccc(CSc2ccc(-c3cccs3)nn2)c1 | 7.87% (active)
CC(C)(C)NC(=O)C(CCc1ccccc1)n1c(=O)c(-c2ccccc2)nc2ccccc21 (stereo not drawn) | 8.75% (active)
O=C(Nc1ccc(F)cc1)c1cc2c(s1)CCCC2 | 9.06% (active)
COc1cc(/C=N/NC(=O)c2ccccc2)ccc1OS(=O)(=O)c1ccccc1 | 3.32% (inactive)
